From ChEMBL document CHEMBL3576824, “Phenolic diterpenoid derivatives as anti-influenza a virus agents” (ACS Med Chem Lett, 2015)
The source made the active and inactive calls.

system: not listed separately; experiment: Cytotoxicity against MDCK cells assessed as reduction of cell viability; format: cell-based, Canis lupus familiaris; details: dog
Outline: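 Uninfected MDCK cells. CC50 is the concentration (μM) that reduced cell viability by 50%.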

Row | SMILES | CC50 [µM]
1 | C[C@]1(C(=O)O)CCC[C@]2(C)c3cc(O)ccc3CC[C@@H]12 [PODOCARIC ACID] | 91.2
2 | C[C@]1(C(=O)O)CCC[C@]2(C)c3cc(OC(=O)CCC(=O)O)ccc3CC[C@@H]12 | > 40
3 | COC(=O)[C@@]1(C)CCC[C@]2(C)c3cc(OC(=O)CCCBr)ccc3CC[C@@H]12 | > 40
4 | COC(=O)[C@@]1(C)CCC[C@]2(C)c3cc(OCCC(=O)O)ccc3CC[C@@H]12 | > 40
5 | COC(=O)[C@@]1(C)CCC[C@]2(C)c3cc(OC)ccc3C(=O)C[C@@H]12 | > 40
6 | C[C@]1(C(=O)OCc2ccccc2)CCC[C@]2(C)c3cc(OCCC(=O)O)ccc3CC[C@@H]12 | > 40
7 | COC(=O)[C@@]1(C)CCC[C@]2(C)c3cc(OC(=O)C4CC4)ccc3CC[C@@H]12 | > 40
8 | COC(=O)[C@@]1(C)CCC[C@]2(C)c3cc(OC(=O)CCCCCBr)ccc3CC[C@@H]12 | > 40
9 | COC(=O)[C@@]1(C)CCC[C@]2(C)c3cc(O)ccc3CC[C@@H]12 | > 40
10 | COC(=O)[C@@]1(C)CCC[C@]2(C)c3cc(OC(=O)CCBr)ccc3CC[C@@H]12 | > 40
11 | COC(=O)[C@@]1(C)CCC[C@]2(C)c3cc(OC(C)=O)ccc3CC[C@@H]12 | > 40
12 | COC(=O)[C@@]1(C)CCC[C@]2(C)c3cc(OC(=O)C(C)F)ccc3CC[C@@H]12 (stereo partly specified) | > 40
13 | CC(C)c1c(O)ccc2c1CC[C@H]1C(C)(C)CCC[C@]21C [TOTAROL] | 21
14 | COC(=O)[C@@]1(C)CCC[C@]2(C)c3cc(OC)ccc3CC[C@@H]12 | > 40
15 | C=CC(=O)Oc1ccc2c(c1)[C@@]1(C)CCC[C@](C)(C(=O)OC)[C@@H]1CC2 | > 40
16 | C=CC(=O)Oc1ccc2c(c1)[C@@]1(C)CCC[C@](C)(C(=O)OCc3ccccc3)[C@@H]1CC2 | > 40
17 | COC(=O)[C@@]1(C)CCC[C@]2(C)c3cc(OC(=O)CCC(=O)O)ccc3CC[C@@H]12 | > 40
18 | COC(=O)[C@@]1(C)CCC[C@]2(C)c3cc(OC(=O)CCCCBr)ccc3CC[C@@H]12 | > 40
19 | CNC(=O)[C@@]1(C)CCC[C@]2(C)c3cc(O)ccc3CC[C@@H]12 | > 40
20 | C[C@]1(C(=O)OCc2ccccc2)CCC[C@]2(C)c3cc(O)ccc3CC[C@@H]12 | > 40
21 | C[C@]1(C(=O)OCc2ccccc2)CCC[C@]2(C)c3cc(OC(=O)CCC(=O)O)ccc3CC[C@@H]12 | > 40
22 | COC(=O)[C@@]1(C)CCC[C@]2(C)c3cc(OC(=O)CCCC(=O)O)ccc3CC[C@@H]12 | > 40
23 | C=CC(=O)Oc1ccc2c(c1)[C@@]1(C)CCC[C@](C)(C(=O)NC)[C@@H]1CC2 | > 40
24 | COC(=O)[C@@]1(C)CCC[C@]2(C)c3cc(OC(=O)C(C)C)ccc3CC[C@@H]12 | > 40

system: not listed separately; experiment: Metabolic stability in human plasma assessed as compound remaining at 1 uM after 2 hrs by reverse phase HPLC analysis; format: ADME, cell-free; details: read-out: Stability
Outline: (§1)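 Compound incubated in 80% human plasma at 37 °C for varying times. Initial and remaining parent compound were quantified by reverse-phase HPLC. Benfluorex served as control. Data are averages of duplicate experiments.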

Row | SMILES | remaining at 2 h, 1 µM [%]
25 | COC(=O)[C@@]1(C)CCC[C@]2(C)c3cc(O)ccc3CC[C@@H]12 | 86

system: not listed separately; experiment: Metabolic stability in human plasma assessed as compound remaining at 1 uM after 10 mins by reverse phase HPLC analysis; format: ADME, cell-free; details: read-out: Stability; outline: as §1

Row | SMILES | remaining at 10 min, 1 µM [%]
26 | COC(=O)[C@@]1(C)CCC[C@]2(C)c3cc(OC(C)=O)ccc3CC[C@@H]12 | 30

system: Influenza A virus; experiment: Antiviral activity against oseltamivir-sensitive Influenza A virus (A/Hong Kong/8/68(H3N2)) assessed as inhibition of viral infectivity in MDCK cells at 10 uM after 6 hrs by FITC conjugated anti-NP antibodies/DAPI staining-based confocal microscopic analysis; format: functional, organism-based; details: not given
Outline: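 MDCK cells were infected at MOI = 1 in the presence of 10 μM compound for 6 h. Infected cells were stained with FITC-conjugated anti-NP antibody, with DAPI as nuclear stain, and imaged by confocal microscopy. Infected cells without compound served as control.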

Row | SMILES | inhibition
27 | COC(=O)[C@@]1(C)CCC[C@]2(C)c3cc(OC(=O)CCBr)ccc3CC[C@@H]12 | Active

system: Influenza A virus; experiment: Antiviral activity against oseltamivir-sensitive Influenza A virus (A/Hong Kong/8/68(H3N2)) infected in MDCK cells assessed as protection against virus-induced cytocidal effect at 20 uM after 48 hrs by CellTiter-Glo assay relative to control; format: functional; details: not given
Outline: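 Same cytocidal protection assay in MDCK cells with H3N2 virus, tested at concentrations up to 20 μM. The read-out is the percent inhibition of viral cytocidal effect, with 50% used as the threshold.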

Row | SMILES | Activity [%]
28 | C[C@]1(C(=O)O)CCC[C@]2(C)c3cc(O)ccc3CC[C@@H]12 [PODOCARIC ACID] | <50
29 | C[C@]1(C(=O)O)CCC[C@]2(C)c3cc(OC(=O)CCC(=O)O)ccc3CC[C@@H]12 | <50
30 | COC(=O)[C@@]1(C)CCC[C@]2(C)c3cc(OC(=O)CCCBr)ccc3CC[C@@H]12 | <50
31 | COC(=O)[C@@]1(C)CCC[C@]2(C)c3cc(OCCC(=O)O)ccc3CC[C@@H]12 | <50
32 | COC(=O)[C@@]1(C)CCC[C@]2(C)c3cc(OC)ccc3C(=O)C[C@@H]12 | <50
33 | C[C@]1(C(=O)OCc2ccccc2)CCC[C@]2(C)c3cc(OCCC(=O)O)ccc3CC[C@@H]12 | <50
34 | COC(=O)[C@@]1(C)CCC[C@]2(C)c3cc(OC(=O)C4CC4)ccc3CC[C@@H]12 | <50
35 | COC(=O)[C@@]1(C)CCC[C@]2(C)c3cc(OC(=O)CCCCCBr)ccc3CC[C@@H]12 | <50
36 | COC(=O)[C@@]1(C)CCC[C@]2(C)c3cc(O)ccc3CC[C@@H]12 | <50
37 | COC(=O)[C@@]1(C)CCC[C@]2(C)c3cc(OC(=O)CCBr)ccc3CC[C@@H]12 | <50
38 | COC(=O)[C@@]1(C)CCC[C@]2(C)c3cc(OC(C)=O)ccc3CC[C@@H]12 | <50
39 | COC(=O)[C@@]1(C)CCC[C@]2(C)c3cc(OC(=O)C(C)F)ccc3CC[C@@H]12 (stereo partly specified) | <50
40 | CC(C)c1c(O)ccc2c1CC[C@H]1C(C)(C)CCC[C@]21C [TOTAROL] | <50
41 | COC(=O)[C@@]1(C)CCC[C@]2(C)c3cc(OC)ccc3CC[C@@H]12 | <50
42 | C=CC(=O)Oc1ccc2c(c1)[C@@]1(C)CCC[C@](C)(C(=O)OC)[C@@H]1CC2 | <50
43 | C=CC(=O)Oc1ccc2c(c1)[C@@]1(C)CCC[C@](C)(C(=O)OCc3ccccc3)[C@@H]1CC2 | <50
44 | COC(=O)[C@@]1(C)CCC[C@]2(C)c3cc(OC(=O)CCC(=O)O)ccc3CC[C@@H]12 | <50
45 | COC(=O)[C@@]1(C)CCC[C@]2(C)c3cc(OC(=O)CCCCBr)ccc3CC[C@@H]12 | <50
46 | CNC(=O)[C@@]1(C)CCC[C@]2(C)c3cc(O)ccc3CC[C@@H]12 | <50
47 | C[C@]1(C(=O)OCc2ccccc2)CCC[C@]2(C)c3cc(O)ccc3CC[C@@H]12 | <50
48 | C[C@]1(C(=O)OCc2ccccc2)CCC[C@]2(C)c3cc(OC(=O)CCC(=O)O)ccc3CC[C@@H]12 | <50
49 | COC(=O)[C@@]1(C)CCC[C@]2(C)c3cc(OC(=O)CCCC(=O)O)ccc3CC[C@@H]12 | <50
50 | C=CC(=O)Oc1ccc2c(c1)[C@@]1(C)CCC[C@](C)(C(=O)NC)[C@@H]1CC2 | <50
51 | COC(=O)[C@@]1(C)CCC[C@]2(C)c3cc(OC(=O)C(C)C)ccc3CC[C@@H]12 | <50
